PLCg1 inh – blocks human PLC-gamma1 enzyme activity; P19174; hit rate 0.84% among 370,000; purified PLC-gamma1, fluorogenic substrate, fluorescence; inhibition, % at 12.2 µM; AID 720700; in the data active = inhibition above about 9.5%
ADAM10 inh – ADAM10 inhibition, QFRET primary screen; inhibition, % at 7 µM; recombinant ADAM10, EDANS/DABCYL FRET peptide cleavage, 3 h; O14672; hit rate 0.62% among 370,000; AID 720582;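 active = inhibition above a per-campaign cutoff equal to the mean of compounds falling between control-based bounds plus 3 SD, cut at about 20% in these data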
Tn6 DDE FP – DD(E)-Tn6 binding inhibition, primary FP screen; hit rate 0.21% among 370,000; P02675; Fibrin DD(E) TRITC-Tn6 fluorescence polarization displacement; inhibition, % at 8.3 µM;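 active = inhibition above a per-campaign cutoff: mean of compounds within control limits plus 3 SD, cut at about 15% in these data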
Target sequence (P02675 whole entry, looked up): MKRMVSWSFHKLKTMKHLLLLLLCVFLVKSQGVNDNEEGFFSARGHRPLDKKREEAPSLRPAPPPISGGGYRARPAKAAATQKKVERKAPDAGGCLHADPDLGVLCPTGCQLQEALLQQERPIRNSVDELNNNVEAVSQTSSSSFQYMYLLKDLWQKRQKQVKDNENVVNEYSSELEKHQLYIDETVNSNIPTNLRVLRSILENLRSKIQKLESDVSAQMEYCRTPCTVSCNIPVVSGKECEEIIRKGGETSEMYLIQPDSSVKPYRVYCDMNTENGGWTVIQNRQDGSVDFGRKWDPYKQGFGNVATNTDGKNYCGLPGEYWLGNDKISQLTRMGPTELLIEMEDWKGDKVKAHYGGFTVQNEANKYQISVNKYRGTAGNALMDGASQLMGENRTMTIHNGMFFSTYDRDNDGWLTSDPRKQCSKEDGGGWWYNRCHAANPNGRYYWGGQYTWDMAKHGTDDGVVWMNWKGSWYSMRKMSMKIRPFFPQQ
ADAM17 inh – inhibits human ADAM17; P78536; recombinant ADAM17, EDANS/DABCYL FRET peptide cleavage; inhibition, % at 6.95 µM; hit rate 0.83% among 370,000;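 active = inhibition above the mean of compounds lying between control limits plus 3 SD, set per campaign, cut at about 8.5% in these data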
DDE Tn7 FP inh – inhibitors of Tn7 peptide binding to human fibrin DD(E); AID 720508; inhibition, % at 8.3 µM; FP displacement of FITC-Tn7 peptide from fibrin DD(E); 0% = median of compound wells per plate; P02675; hit rate 0.13% among 370,000;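 active = inhibition above the mean of compounds falling within the control limits plus 3 SD of them, cut at about 14% in these data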
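Assay system: Human clot-derived fibrin DD(E) complex | Buffer or medium: Tris/NaCl/CaCl2 buffer, pH 7.8 | Repeats: One replicate per compound | Benchmarks: Aha-Tn7 high control | Measure: % inhibition scaled between sample-field median and high-control FP | Schedule: 10 min plus 3 h, room temperature | Signal: Fluorescence polarization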
PLCb3 inh – inhibitors of human phospholipase C beta3 | Q01970 | Purified PLC-beta3, fluorogenic substrate, fluorescence | inhibition, % at 12.2 µM | hit rate 0.18% among 370,000 | AID 720704; in the data active = inhibition above about 11%
ADAM10 counter – inhibits human ADAM10 in ADAM17 exosite counter-screen; hit rate 47% among 2,900; inhibition, % at 6.95 µM; shares compounds with ADAM17 inh; AID 743256; recombinant ADAM10, EDANS/DABCYL FRET peptide cleavage, 3 h;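 active = mean inhibition over the triplicate runs exceeds the activity threshold set in the earlier primary screen, cut at about 20% in these data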
ADAM17 confirm – confirmation of inhibitors of human ADAM17 | shares compounds with ADAM17 inh | inhibition, % at 6.95 µM | recombinant ADAM17, EDANS/DABCYL QFRET peptide cleavage | hit rate 65% among 2,900;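 active = mean inhibition across replicates above the hit cutoff set in the primary screen, cut at about 8.5% in these data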
Hits are given with their value; – = inactive; · = no result shown. Shown are actives, neighbours in structure and some others; about 2.3% of the full set was active somewhere.

SMILES	PLCg1 inh	ADAM10 inh	Tn6 DDE FP	ADAM17 inh	DDE Tn7 FP inh	PLCb3 inh	ADAM10 counter	ADAM17 confirm
CCOC(=O)C1=CCN(S(=O)(=O)c2ccc(C)cc2)C1c1ccc(CC)cc1 (centres undefined)	–	–	–	8.8	–	–	20	16
Cc1ccc(CN2CCCCC(NC(=O)Nc3cccc([N+](=O)[O-])c3)C2=O)cc1 (centres undefined)	–	–	–	–	–	–	·	·
COc1cccc(NC2c3ccccc3C(=O)N2Cc2ccccc2Cl)c1 (centres undefined)	–	–	–	11.7	–	–	–	10.8
COc1ccc(CNC(=O)CCS(=O)(=O)c2cccc3nonc23)cc1	–	–	–	–	–	–	·	·
O=C1Nc2ccccc2-n2nnnc2C1N1CCN(c2ccc(C(F)(F)F)cc2[N+](=O)[O-])CC1 (centres undefined)	–	–	–	8.6	–	–	32	18
O=C(NC1CCCCN(Cc2ccc(OC(F)(F)F)cc2)C1=O)c1ccc2ccccc2c1 (centres undefined)	–	–	–	–	–	–	·	·
Cn1cc(C2(c3c[nH]c4ccccc34)CCN(C(=O)OC(C)(C)C)CC2)c2ccccc21	–	–	–	11.1	–	–	–	–
COC(=O)c1cc(-c2ccc(-c3ccccc3)c(F)c2)c(=O)n2c1CCC2	–	–	–	–	–	–	·	·
CCCCCn1ccc(=N)cc1	–	–	–	–	–	–	·	·
C[C@@H]1CN([C@H](C)CO)C(=O)c2cc(NC(=O)Cc3cn(C)c4ccccc34)ccc2O[C@H]1CN(C)C(=O)Nc1ccc2c(c1)OCO2	–	–	–	14	–	–	–	–
CC(C)[C@H](NC(=O)OC(C)(C)C)C(=O)N1CCC(Oc2cccnc2)CC1	–	–	–	–	–	–	·	·
CCN1C(=O)/C(=C/c2ccc(C)s2)NC1=S	–	–	–	10	–	–	–	12
NC(=O)CC[C@@H]1NC(=O)[C@H](CO)NC(=O)c2cc([N+](=O)[O-])cc(I)c2OCC[C@@H](C(N)=O)NC1=O	14.3	–	–	10.3	–	–	–	–
N#Cc1cccc(C(=O)OCC(=O)N2CCCc3ccccc32)c1	–	–	–	–	–	–	·	·
CCCC/C=C1/[C@@H](c2ccc(Cl)cc2)N(Cc2ccc3c(c2)OCO3)C2=N[C@@H](c3ccccc3)CC(=O)N21	–	–	–	–	–	–	·	·
COC(=O)[C@]12C[C@H](CC(=O)N3CCOCC3)C(=O)N(CCc3ccc(OC)c(OC)c3)C1=C[C@H](COCc1ccccc1)O[C@@H]2C	–	–	–	–	–	–	·	·
CCOC(=O)Cn1cc(CN2C(C(=O)OC)CN(Cc3ccc(F)cc3)CCS2(=O)=O)nn1 (centres undefined)	–	–	–	–	–	–	·	·
O=C(O)CCC(=O)Nc1cccc2cccnc12	–	–	–	–	–	–	·	·
COC(=O)[C@H](C(C)C)N1Cc2nnn(Cc3ccccc3)c2-c2cc(F)ccc2S1(=O)=O	–	–	–	–	–	–	·	·
Cc1cccc(NC(=O)C2CCCN2S(=O)(=O)c2cccc3cccnc23)c1C (centres undefined)	–	–	–	–	–	–	·	·
O=C(/C=C/c1ccccc1Cl)Nc1cccc(O)c1	–	–	–	9.2	–	–	–	–
COc1ccc(-n2c(COc3ccc(Cl)cc3)nnc2SCC(=O)Nc2ccc3c(c2)OCO3)cc1	–	–	–	–	–	–	·	·
C#CCNC(=O)C[C@@H]1C(=O)N(CC=C)/C2=C/CCCCC[C@]21C(=O)OCC	–	–	–	–	–	–	·	·
O=C1C2C(C(=O)N1/N=C/c1cc([N+](=O)[O-])ccc1O)C1C=CC2C12CC2 (centres undefined)	–	–	–	–	–	–	·	·
NC(=O)CN1C(=O)C2C3CCC(C3)C2C1=O (centres undefined)	–	–	–	–	–	–	·	·
SMILES	PLCg1 inh	ADAM10 inh	Tn6 DDE FP	ADAM17 inh	DDE Tn7 FP inh	PLCb3 inh	ADAM10 counter	ADAM17 confirm
C=CCN(Cc1ccc(OC)cc1OC)C(C#Cc1ccccc1)c1ccccc1 (centres undefined)	–	–	–	–	–	–	·	·
O=[N+]([O-])c1ccc(COc2ccc(-c3[nH]ncc3-c3ccc(Cl)cc3)c(O)c2)cc1	–	–	–	–	–	–	·	·
CCOC(=O)C1(C)CCCCCN1C(=O)c1ccc(OC)c(C(F)(F)F)c1 (centres undefined)	–	–	–	8.7	–	–	–	–
O=C(CSc1nc(Nc2ccccc2)nc(N2CCOCC2)n1)Nc1cccc([N+](=O)[O-])c1	–	–	–	10	–	–	38	22
O=C(CN1C(=O)S/C(=C\c2ccc(F)cc2)C1=O)Nc1cccc(S(=O)(=O)NCc2ccco2)c1	–	–	–	9.2	–	–	21	12
N#CC1=C(N)Oc2n[nH]c(-c3ccccc3)c2C1c1cccc(OC(=O)N2CCOCC2)c1 (centres undefined)	–	–	–	–	–	–	·	·
C=CC[C@@H](CC(=O)N[C@@H](CO)Cc1ccccc1)C(=O)N[C@H](COC(=O)[C@H](CC=C)CC(=O)OC(C)(C)C)Cc1c[nH]c2ccccc12	–	–	–	9.9	–	–	44.2	22.9
CCCNC(=O)NC(=O)COC(=O)c1cccc(NS(=O)(=O)c2ccc(F)c(F)c2)c1	–	–	–	–	–	–	·	·
CCN1CCN(c2cc(SC(C)C)nc(-c3ccc(OC)cc3)n2)CC1	–	–	–	13	–	–	23	15
CCn1c(-c2ccccc2Cl)nn(CC(=O)NCCc2ccccc2)c1=S	–	–	–	–	–	–	·	·
Cc1ccc(C(C(=O)NC2CCCC2)N(Cc2cccs2)C(=O)CNC(=O)c2cccs2)o1 (centres undefined)	–	–	–	9.2	–	–	–	–
Cc1ccc2nc(SCC(=O)Nc3cccc(S(=O)(=O)N(C)C)c3)[nH]c2c1	–	–	–	12	–	–	–	11
COc1cc(/C=C/C(=O)OCC(=O)c2c[nH]c3ccccc23)ccc1OC(F)F	–	–	–	9.4	–	–	21.3	17.9
COc1ccc(NS(=O)(=O)c2ccc(OC)c(NC(=O)CCC3CCCC3)c2)cc1	–	–	–	12	–	–	–	12
COc1cccc(C(Nc2ccccc2)c2ccc3ccc(C)nc3c2O)c1 (centres undefined)	–	–	–	17	–	–	–	15
Cc1ccc(OCCC(=O)OCC(=O)NC(=O)NC2CCCCC2)cc1	–	–	–	9.0	–	–	30	14
Cc1nc(NC(=O)CSc2nc3ccccc3s2)sc1C(=O)N(C)C	–	–	–	10	–	–	–	–
O=C(CCNS(=O)(=O)c1ccccc1C(F)(F)F)N1CCN(C(c2ccccc2)c2ccccc2)CC1	–	–	–	8.9	–	–	30.2	18.4
Cc1ccc(S(=O)(=O)N(C)CC(=O)NNC(=O)Cc2ccccc2F)cc1	–	–	–	11	–	–	–	11

Screening data from PubChem.
